Assay results gathered from unrelated publications.
Cell line: A549
Effect on: cell growth or viability

Structure (SMILES)	method	time	IC50
Oc1ncnc2cc(Nc3nc(-c4ccc(Br)cc4)cs3)ccc12	MTT		22.9 µM
Cc1ccc(NC(=O)CSc2nnc(Cn3cnc4c3c(=O)n(C)c(=O)n4C)n2-c2ccccc2)cc1C	MTT		198 µM
COc1ccnc(COc2ccc(NC(=O)Nc3ccc(Cl)cc3)cc2)c1OC	MTT	72 h	10.4 µM
CC1=C(O)C(=O)C=C2C1=CC=C1[C@@]2(C)CC[C@@]2(C)[C@@H]3C[C@](C)(C(=O)OCCCO)CC[C@]3(C)CC[C@]12C	MTT	48 h	4.3 µM
O=C(CN1C(=O)/C(=C/c2ccc(Cl)cc2)SC1=S)Nc1ccccc1	MTT		14.3 µM
CCn1c(-c2nnc(NC(=O)c3cc4c([nH]c5ccccc54)c(-c4cc(OC)c(OC)c(OC)c4)n3)s2)cc2ccccc21	MTT	72 h	10.9 µM
CCN(CC)CCNC(=O)c1c(C)[nH]c(/C=C2\C(=O)Nc3ccc(F)cc32)c1C			3.06 µM
COc1cc2ncnc(Nc3ccc(F)c(Cl)c3)c2cc1NC(=O)N/N=C/CN1CCCC1	MTT	72 h	5.67 µM
CCCc1ccc(OCC(O)CNC/C=C/c2ccccc2OC)cc1 (stereo not shown)	CCK-8	72 h	31.6 µM
Cc1ccc(C)n1-c1ccc(-c2nnc(-c3c(Cl)cccc3Cl)[nH]2)cc1	MTT	72 h	231 µM
NNc1nc(NCc2ccccc2)nc(Nc2ccc(Br)cc2)n1	SRB	72 h	> 30 µM
C=CC(=O)Nc1cc(Nc2nc(N3CCc4sccc4C3)c3cccnc3n2)c(OC)cc1N1CCN(CCO)CC1	MTT		5.31 µM
CN1C(=O)/C(=N\NC(=O)c2cc3ccccc3[nH]2)c2ccccc21			4.04 µM
CCC(=O)Nc1cc(Nc2nc(N3CCc4sccc4C3)c3cccnc3n2)c(OC)cc1N1CCC(N(C)C)CC1	MTT		1.25 µM
Cc1c(OCC(F)(F)F)ccnc1COc1ccc(NC(=O)Nc2cccc(C(F)(F)F)c2)cc1	MTT	72 h	2.65 µM
CCNC(=O)NNC(=O)c1ccc(Nc2nccc(-c3ccc(Cl)cc3)n2)cc1	MTT	24 h	> 40 µM
COc1ccccc1/C=C/CNCC(O)COc1cccc2c1[nH]c1ccccc12 (stereo not shown)	CCK-8	72 h	11.2 µM
COC(=O)/C=C1\S/C(=N\C(=O)c2ccc3ccccc3c2)N(C2CCCCC2)C1=O		48 h	13.4 µM
CCN(CC)C/C=N/NC(=O)Nc1cc2c(Nc3ccc(F)c(Cl)c3)ncnc2cc1OC	MTT	72 h	6.19 µM
CCC(=O)Nc1cc(Nc2nc(Nc3cnn(C)c3)c3sccc3n2)c(OC)cc1N(C)CCN(C)C	MTT		7.06 µM
O=C(N/N=C/c1cccn1CCCN1CCCC1)Nc1cc2c(Nc3ccc(F)c(Cl)c3)ncnc2cc1O[C@H]1CCOC1	MTT	72 h	4.36 µM
COC(C)(C)CCC[C@](C)(O)[C@H]1CC[C@]2(C)[C@@H]1[C@H](O)C[C@@H]1[C@@]3(C)CC[C@H](O)C(C)(C)[C@@H]3CC[C@]12C	MTT	72 h	4.88 µM
